Data published in ChEMBL document CHEMBL3994654, “Discovery of phenyl acetamides as potent and selective GPR119 agonists” (Bioorg Med Chem Lett, 2017).
Converted amounts (≈) assume the structure as drawn.

Tests used:
[1] = target: T1, Glucose-dependent insulinotropic receptor (Homo sapiens, UniProt Q8TDV5); assay: Agonist activity at human GPR119 expressed in HEK293 cells assessed as increase in intracellular cAMP level after 60 mins by HTRF assay; assay type: functional, cell-based
T1 sequence (Q8TDV5 whole entry): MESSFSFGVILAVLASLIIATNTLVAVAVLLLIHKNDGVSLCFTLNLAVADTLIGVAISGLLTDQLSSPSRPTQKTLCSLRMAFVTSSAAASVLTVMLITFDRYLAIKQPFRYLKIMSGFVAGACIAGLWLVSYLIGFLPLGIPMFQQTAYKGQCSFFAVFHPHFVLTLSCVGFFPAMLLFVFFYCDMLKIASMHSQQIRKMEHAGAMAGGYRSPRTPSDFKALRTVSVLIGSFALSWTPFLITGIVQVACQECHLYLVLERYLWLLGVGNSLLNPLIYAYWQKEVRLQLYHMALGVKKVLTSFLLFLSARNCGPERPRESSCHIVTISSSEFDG
Summary of the method: (§1)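 cAMP stimulation is also given as % control at the top concentration, relative to an internal agonist control set at 100% cAMP stimulation. EC50 values are means of at least 2 independent experiments, except for two compounds.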

[2] = target: T2, Glucose-dependent insulinotropic receptor (Homo sapiens) (UniProt Q8TDV5); assay: Agonist activity at human GPR119 expressed in HEK293 cells assessed as increase in intracellular cAMP level after 60 mins by HTRF assay relative to control; assay type: functional, cell-based
T2 sequence (whole entry): T1 sequence (Q8TDV5 whole entry)
Summary of the method: (§2)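 EC50 values are means of at least 2 independent experiments, with a few single determinations. Maximal response is reported as the percentage of cAMP stimulation at the maximal dose tested, normalised to an internal agonist control set as 100%.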

[3] = target: T3, Glucose-dependent insulinotropic receptor (Mus musculus, UniProt Q7TQP3); assay: Agonist activity at mouse GPR119 expressed in CHO cells co-expressing Galpha15 assessed as increase in intracellular cAMP level after 60 mins by HTRF assay; assay type: functional, cell-based; summary of the method: as §1
T3 sequence (Q7TQP3 whole entry): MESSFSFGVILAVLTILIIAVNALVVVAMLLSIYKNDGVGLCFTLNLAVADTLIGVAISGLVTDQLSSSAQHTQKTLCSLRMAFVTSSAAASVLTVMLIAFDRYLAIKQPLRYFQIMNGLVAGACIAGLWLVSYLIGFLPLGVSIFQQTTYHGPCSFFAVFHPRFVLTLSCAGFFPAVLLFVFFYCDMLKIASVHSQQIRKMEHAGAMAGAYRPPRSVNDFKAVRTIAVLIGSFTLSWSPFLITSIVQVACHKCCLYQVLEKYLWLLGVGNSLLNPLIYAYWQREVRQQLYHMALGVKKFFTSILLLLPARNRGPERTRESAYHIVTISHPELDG

[4] = target: T4, Glucose-dependent insulinotropic receptor (Mus musculus) (UniProt Q7TQP3); assay: Agonist activity at mouse GPR119 expressed in CHO cells co-expressing Galpha15 assessed as increase in intracellular cAMP level after 60 mins by HTRF assay relative to control; assay type: functional, cell-based; summary of the method: as §2
T4 sequence (whole entry): T3 sequence (Q7TQP3 whole entry)

[5] = Kinetic solubility in fasted state simulated intestinal fluid at pH 6.5; assay type: physicochemical; details: read-out: Kinetic_solubility
[6] = Half life in Wistar Han rat at 0.5 mg/kg, iv by LC-MS/MS analysis; assay type: ADME, organism-based; details: in vivo
[7] = target: Voltage-gated inwardly rectifying potassium channel KCNH2 (Homo sapiens, UniProt Q12809)
Chain of Voltage-gated inwardly rectifying potassium channel KCNH2 (Q12809 whole entry): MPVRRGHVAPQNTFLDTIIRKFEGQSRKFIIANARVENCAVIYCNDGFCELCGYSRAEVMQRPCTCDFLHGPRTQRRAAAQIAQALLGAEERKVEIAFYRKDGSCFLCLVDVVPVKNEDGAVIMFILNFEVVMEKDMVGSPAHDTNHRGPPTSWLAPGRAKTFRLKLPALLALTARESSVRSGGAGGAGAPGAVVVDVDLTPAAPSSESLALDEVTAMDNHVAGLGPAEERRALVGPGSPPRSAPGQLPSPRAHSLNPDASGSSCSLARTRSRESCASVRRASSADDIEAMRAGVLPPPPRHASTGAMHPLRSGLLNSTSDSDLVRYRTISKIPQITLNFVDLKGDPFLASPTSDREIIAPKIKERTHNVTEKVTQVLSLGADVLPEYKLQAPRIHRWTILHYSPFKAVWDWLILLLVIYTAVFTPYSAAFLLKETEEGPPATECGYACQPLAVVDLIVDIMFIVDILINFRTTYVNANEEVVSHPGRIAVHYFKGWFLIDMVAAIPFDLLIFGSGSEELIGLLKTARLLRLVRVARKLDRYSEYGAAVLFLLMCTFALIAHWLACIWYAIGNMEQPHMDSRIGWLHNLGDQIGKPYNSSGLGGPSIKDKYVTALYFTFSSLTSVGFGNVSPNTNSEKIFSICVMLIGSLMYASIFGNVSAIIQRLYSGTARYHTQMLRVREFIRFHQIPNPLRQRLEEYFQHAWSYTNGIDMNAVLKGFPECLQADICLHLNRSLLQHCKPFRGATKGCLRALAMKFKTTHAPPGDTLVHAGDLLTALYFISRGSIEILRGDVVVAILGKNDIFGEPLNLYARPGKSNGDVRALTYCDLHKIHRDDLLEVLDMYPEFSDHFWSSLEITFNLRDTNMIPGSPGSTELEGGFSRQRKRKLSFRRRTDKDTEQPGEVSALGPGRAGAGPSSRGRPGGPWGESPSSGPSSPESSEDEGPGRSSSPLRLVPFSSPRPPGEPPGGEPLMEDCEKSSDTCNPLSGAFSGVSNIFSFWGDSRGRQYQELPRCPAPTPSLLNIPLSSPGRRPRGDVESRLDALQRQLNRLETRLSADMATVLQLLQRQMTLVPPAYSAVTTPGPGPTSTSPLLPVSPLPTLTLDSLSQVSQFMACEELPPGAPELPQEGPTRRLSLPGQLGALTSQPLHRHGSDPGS

Structure (SMILES)	EC50 [1]	Activity [2]	EC50 [3]	Activity [4]	solubility kinetic [5]	half-life [6]	IC50 [7]
O=C(Cc1ccc(OCC[C@@H]2C[C@@H]2C2CCN(c3ncc(Cl)cn3)CC2)c(F)c1)N1CCC1	2.2 nM	106%	1.6 nM	91%	65 µM (≈ 30.7 µg/mL)	–	–
O=C(Cc1ccc(OCC[C@@H]2C[C@@H]2C2CCN(c3ncc(Cl)cn3)CC2)nc1)N1CCC1	9.4 nM	112%	5.1 nM	133%	83 µM (≈ 37.8 µg/mL)	–	2100 nM
COCc1cnc(N2CCC([C@H]3C[C@H]3CCOc3ccc(CC(=O)N4CCC4)c(F)c3)CC2)nc1	0.7 nM	82%	1.6 nM	90%	152 µM (≈ 73.4 µg/mL)	1.9 h	19000 nM
NC(=O)Cc1ccc(OCC[C@@H]2C[C@@H]2C2CCN(c3ncc(Cl)cn3)CC2)cc1	67 nM	85%	16 nM	68%	–	–	–

Further compounds by falling EC50 [1], results first:

EC50 [1]	Activity [2]	EC50 [3]	Activity [4]	solubility kinetic [5]	half-life [6]	Structure (SMILES)	IC50 [7]
2 nM	78%	6.7 nM	102%	126 µM (≈ 59.3 µg/mL)	1.8 h	CC(C)c1noc(N2CCC([C@H]3C[C@H]3CCOc3ccc(CC(=O)N4CCC4)c(F)c3)CC2)n1	7000 nM
0.8 nM	89%	6.7 nM	110%	144 µM (≈ 70.4 µg/mL)	3.5 h	O=C(Cc1ccc(OCC[C@@H]2C[C@@H]2C2CCN(c3ncc(Cl)cn3)CC2)cc1F)N1CC(O)C1	–
0.8 nM	82%	0.5 nM	93%	97 µM (≈ 44.1 µg/mL)	4.7 h	O=C(Cc1ccc(OCC[C@@H]2C[C@@H]2C2CCN(c3ncc(Cl)cn3)CC2)cc1)N1CCC1	7400 nM
